M1 antagonist = M1 muscarinic receptor (rat) antagonism. CHO-M1 cells, Fluo-4 calcium, ACh EC80 antagonist mode; active compounds read low. B-score at 10 µM. actives 3.4% (n = 64,000);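 active = calcium fluorescence response, raw or row-and-column corrected B-score, differing from the plate sample mean either way at a set confidence level, mostly lower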
RORA act = activates the human nuclear receptor RORA; P35398; CHO-K1 Gal4-RORA LBD luciferase reporter, luminescence; percent increase over mock-subtracted basal signal; activation, % at 10 µM; actives 1.5% (n = 65,000); AID 560;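 active = activation above the mean of all tested compounds plus 3 SD, cut at about 49% in these data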
Target sequence (P35398 whole entry, looked up, the tested form may be a part): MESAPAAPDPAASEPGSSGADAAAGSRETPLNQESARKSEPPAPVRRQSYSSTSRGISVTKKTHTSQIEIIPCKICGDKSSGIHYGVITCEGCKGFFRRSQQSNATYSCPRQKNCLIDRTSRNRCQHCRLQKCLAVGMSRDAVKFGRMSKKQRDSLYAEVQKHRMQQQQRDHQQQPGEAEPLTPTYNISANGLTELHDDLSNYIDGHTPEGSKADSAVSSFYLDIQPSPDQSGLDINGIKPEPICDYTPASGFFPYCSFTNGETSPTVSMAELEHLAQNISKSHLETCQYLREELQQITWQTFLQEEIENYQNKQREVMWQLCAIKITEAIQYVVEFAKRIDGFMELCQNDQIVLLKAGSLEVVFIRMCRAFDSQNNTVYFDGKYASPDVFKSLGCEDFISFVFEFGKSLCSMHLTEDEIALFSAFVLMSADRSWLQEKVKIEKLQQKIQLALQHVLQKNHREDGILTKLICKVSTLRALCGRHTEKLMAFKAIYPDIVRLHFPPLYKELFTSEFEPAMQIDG
M1 agonist = agonists of M1 muscarinic receptor; CHO-M1 cells, Fluo-4 calcium fluorescence, agonist mode; active compounds read high; B-score at 10 µM; actives 3% (n = 64,000); AID 626;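 active = fluorescence rise, raw or as B-score row- and column-corrected plate score, outside the 99.7% band of its plate's samples, either direction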
SF-1 act = activators of human nuclear receptor SF-1; activation, % at 10 µM; Q13285; actives 1.9% (n = 65,000); CHO-K1 Gal4-SF-1 LBD luciferase reporter; % increase over DMSO SF-1-specific signal;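 active = activation above the mean activation of all tested compounds plus 3 SD, cut at about 50% in these data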
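Material: Gal4–SF-1 LBD one-hybrid luciferase reporter in CHO-K1 cells | Amount: 4,000 cells per well | Compound dosing: 10 µM single point, 1% DMSO | Schedule: 20 h compound treatment, 37 °C | Measured by: SteadyLite luciferase luminescence | Evaluation: Percent activation versus DMSO | Control set: DMSO-treated SF-1-transfected cells as negative, DMSO-treated mock-transfected cells lacking SF-1 as background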
HePTP inhibitor = human HePTP phosphatase inhibition; P35236; recombinant HePTP phosphatase activity, OD absorbance; inhibition, % at 20 µM; actives 0.64% (n = 110,000); in the data active = inhibition above about 50%; inconclusive = no clear call, values can overlap the other calls
D1 allo mod = allosterically modulates the human D1 dopamine receptor | P21728 | HEK293 D1, CRE-luciferase, dopamine EC30 potentiation; actives deviate in either direction | B-score at 10 µM | actives 5.9% (n = 58,000) | AID 641;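 active = luminescence count or its row- and column-corrected plate score outside the 99.7% band of the plate's sample wells, on either side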
M1 agonist conf = confirmation of rat M1 muscarinic receptor agonists; CHO-M1 cells, Fluo-4 calcium fluorescence, agonist mode; actives lie on both sides; actives 19% (n = 1,700); fluorescence change (max-min) at 10 µM; shares compounds with M1 agonist;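 active = fluorescence change differs from the solvent-only DMSO control mean at a set confidence level in both duplicate runs; inconclusive = differs from solvent-only control mean in just one of two runs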;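 note: an EC20 dose of acetylcholine follows compound addition during the same imaging run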
M4 ag counter = activates rat M4 receptor in counter-screen for M1 agonists. fluorescence change (max-min) at 10 µM. actives 9% (n = 1,700). CHO M4/Gqi5 cells, Fluo-4 calcium fluorescence, agonist mode; actives lie on both sides. AID 1741. shares compounds with M1 agonist;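 active = fluorescence change differing from the plate's solvent-only control wells at 99.7% confidence in both duplicates, whether higher or lower; inconclusive = differs from solvent controls in only one of two duplicates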
A number is an active result. Hits are enriched below; roughly 8.2% of the tested compounds scored in any of these assays.

`CC1CCc2nc(N)c(C#N)c(-c3ccncc3)c2C1` (stereo not given) gave RORA act inactive, SF-1 act inactive, HePTP inhibitor inactive and D1 allo mod inactive.
For CCN1C(=O)c2ccccc2S(=O)c2ccc(C(=O)N3CCCCCC3)cc21 (stereo not given) the results were M1 antagonist inactive, RORA act inactive, M1 agonist inactive, SF-1 act inactive, HePTP inhibitor inactive and D1 allo mod inactive.
Screening COc1cc2[nH]c(=O)n(CCCCCC(=O)N3CCN(c4ccccn4)CC3)c(=O)c2cc1OC returned M1 antagonist inactive, RORA act inactive, M1 agonist 7.24, SF-1 act inactive, HePTP inhibitor inactive, D1 allo mod inactive, M1 agonist conf inactive and M4 ag counter inactive.
`COc1cc(C(=O)Nc2ccc3c(c2)OCCO3)ccc1OC(C)C` gave M1 antagonist inactive, RORA act inactive, M1 agonist 3.71, SF-1 act 54.3, HePTP inhibitor inactive, D1 allo mod inactive, M1 agonist conf inactive and M4 ag counter inactive.
For O=C(O)CCN1C(=O)/C(=C/c2cn(-c3ccccc3)nc2-c2cccc([N+](=O)[O-])c2)SC1=S the results were HePTP inhibitor inactive.
COc1cc2nc(SCc3c(C)noc3C)n(CCC3=CCCCC3)c(=O)c2cc1OC was read as M1 antagonist inactive, RORA act inactive, M1 agonist inactive, SF-1 act inactive, HePTP inhibitor inactive and D1 allo mod inactive.
For Cc1cc(NC(=O)COc2cccc(C)c2C)no1 the results were M1 antagonist inactive, RORA act inactive, M1 agonist inactive, SF-1 act inactive, HePTP inhibitor inactive and D1 allo mod inactive.
`CCn1cc(C(=O)Nc2ccc3c(c2)OCCO3)c2cc(OC)c(OC)cc2c1=O` gave M1 antagonist inactive, RORA act inactive, M1 agonist 4.13, SF-1 act inactive, HePTP inhibitor inactive, D1 allo mod inactive, M1 agonist conf inconclusive and M4 ag counter inactive.
`CCOc1ccc(C2=C/C(=C/c3ccc(I)o3)C(=O)O2)cc1` gave HePTP inhibitor inactive.
`CCOc1cc(C2C3=C(CC(C)(C)CC3=O)Nc3ccccc3N2C(=O)c2ccccc2)ccc1O` (stereo not given) gave HePTP inhibitor inactive.
For c1ccc(-c2nc(NCCCN3CCOCC3)c3ccccc3n2)cc1 the results were M1 antagonist inactive, RORA act inactive, M1 agonist 2.59, SF-1 act inactive, HePTP inhibitor inactive, D1 allo mod inactive, M1 agonist conf inactive and M4 ag counter inactive.
`COc1ccc(-c2cc(C(F)(F)F)n3nc(C(=O)Nc4cc(C)on4)cc3n2)cc1OC` gave M1 antagonist inactive, RORA act inactive, M1 agonist 24, SF-1 act inactive, HePTP inhibitor inactive, D1 allo mod inactive, M1 agonist conf 179 and M4 ag counter inactive.
For O=C(CSc1nnc(COc2cccc3cccnc23)o1)N1CCc2ccccc21 the results were M1 antagonist inactive, RORA act inactive, M1 agonist inactive, SF-1 act inactive, HePTP inhibitor inactive and D1 allo mod inactive.
Screening O=C(c1cc(-c2ccc(Cl)cc2)on1)N1CCOCC1 returned M1 antagonist inactive, RORA act inactive, M1 agonist inactive, SF-1 act inactive, HePTP inhibitor inactive and D1 allo mod inactive.
Screening Cc1ccc(C(=O)C2=C(O)C(=O)N(CCCN(C)C)C23C(=O)N(C)c2ccccc23)o1 (stereo not given) returned M1 antagonist inactive, RORA act inactive, M1 agonist inactive, SF-1 act inactive, HePTP inhibitor inactive and D1 allo mod inactive.
For COc1ccc(CCNc2oc(COc3ccccc3F)nc2C#N)cc1OC the results were M1 antagonist -2.08, RORA act inactive, M1 agonist 3, SF-1 act inactive, HePTP inhibitor inactive, D1 allo mod inactive, M1 agonist conf inactive and M4 ag counter -85.2.
For Cc1ccc(/C=c2\sc3nc(-c4cccs4)nn3c2=O)o1 the results were M1 antagonist inactive, RORA act inactive, M1 agonist 45.7, SF-1 act inactive, HePTP inhibitor inactive, D1 allo mod inactive, M1 agonist conf inactive and M4 ag counter inactive.
For O=C(Nc1ccccc1)Nc1ccc(S(=O)(=O)N2CCCCC2)cc1 the results were M1 antagonist inactive, RORA act inactive, M1 agonist 3.5, SF-1 act inactive, HePTP inhibitor inactive, D1 allo mod inactive, M1 agonist conf inactive and M4 ag counter inactive.
Screening Cc1csc(NC(=O)CSc2nnc(-c3ccco3)n2C)n1 returned M1 antagonist inactive, RORA act inactive, M1 agonist inactive, SF-1 act inactive, HePTP inhibitor inactive and D1 allo mod inactive.
`COc1ccc(-c2cc(C(F)(F)F)n3ncc(C(=O)NCC4CCCO4)c3n2)cc1OC` (stereo not given) gave M1 antagonist inactive, RORA act inactive, M1 agonist 41, SF-1 act inactive, HePTP inhibitor inactive, D1 allo mod inactive, M1 agonist conf inconclusive and M4 ag counter inactive.
For COc1ccc(-c2nc(-c3ccc(NC(=O)c4ccncc4)cc3)no2)cc1OC the results were M1 antagonist inactive, RORA act inactive, M1 agonist 3.77, SF-1 act inactive, HePTP inhibitor inactive, D1 allo mod -6.71, M1 agonist conf inactive and M4 ag counter inactive.
`O=c1c(O)c(-c2ccc(O)cc2O)oc2cc(O)cc(O)c12` gave M1 antagonist inactive, RORA act inactive, M1 agonist 26.9, SF-1 act inactive, HePTP inhibitor inactive, D1 allo mod inactive, M1 agonist conf 73.5 and M4 ag counter inactive.
CC(C)C(c1nnnn1C1CCCC1)N(C)C1CCCCC1 (stereo not given) was read as M1 antagonist inactive, RORA act inactive, M1 agonist 9.7, SF-1 act inactive, HePTP inhibitor inactive, D1 allo mod inactive, M1 agonist conf inactive and M4 ag counter inactive.
`O=C(c1ccccc1)N(Cc1ccc2c(c1)OCO2)Cc1nc2ccccc2c(=O)[nH]1` gave M1 antagonist inactive, RORA act inactive, M1 agonist 2.7, SF-1 act inactive, HePTP inhibitor inactive, D1 allo mod inactive, M1 agonist conf inconclusive and M4 ag counter inactive.
For Clc1ccc(/C=N/Nc2nnc3c(n2)[nH]c2ccc(Br)cc23)c(Cl)c1 the results were HePTP inhibitor inactive.
`COc1ccc(CCNc2oc(Cc3ccccc3)nc2C#N)cc1OC` gave M1 antagonist inactive, RORA act inactive, M1 agonist 6.5, SF-1 act inactive, HePTP inhibitor inactive, D1 allo mod inactive, M1 agonist conf -30.7 and M4 ag counter inconclusive.
`COC(=O)c1ccc(-c2sc3nc(N4CCOCC4)c4c(c3c2N)CCCC4)o1` gave M1 antagonist inactive, RORA act inactive, M1 agonist 5.45, SF-1 act inactive, HePTP inhibitor inactive, D1 allo mod inactive, M1 agonist conf inactive and M4 ag counter inactive.
Screening Nc1ccc2nc(-c3ccc(Cl)cc3)[nH]c2c1 returned M1 antagonist inactive, RORA act 82.4, M1 agonist -2.19, SF-1 act 64.5, HePTP inhibitor inactive, M1 agonist conf inconclusive and M4 ag counter inactive.
